Screening data as filed in PubChem BioAssay.
The list is not random: actives were taken first. Their share in the collection is about 2.2%.
CCR6 antagonist: blocks CCL20-driven beta-arrestin recruitment at human CCR6; CHO-K1 CCR6 PathHunter beta-arrestin, luminescence, CCL20-stimulated; inhibition, % at 20 µM; 340,000 tested, 0.49% active;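 active = compounds whose inhibition of the agonist-driven luminescence signal at 20 µM reaches about 50%, limit read from the data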;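 also: cells stimulated with CCL20 at 14 nM final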
Target sequence (P51684 whole entry, looked up): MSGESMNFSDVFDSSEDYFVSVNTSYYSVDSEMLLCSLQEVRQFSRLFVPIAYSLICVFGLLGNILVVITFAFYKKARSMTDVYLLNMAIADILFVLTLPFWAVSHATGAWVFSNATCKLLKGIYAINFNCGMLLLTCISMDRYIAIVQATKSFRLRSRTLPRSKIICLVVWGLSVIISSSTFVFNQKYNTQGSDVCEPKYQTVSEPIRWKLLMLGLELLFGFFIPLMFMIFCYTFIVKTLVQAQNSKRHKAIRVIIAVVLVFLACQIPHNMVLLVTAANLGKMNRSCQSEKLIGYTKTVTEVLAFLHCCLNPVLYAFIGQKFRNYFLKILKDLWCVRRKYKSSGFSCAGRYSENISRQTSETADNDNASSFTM
EBI2 antag: EBI2 (human) antagonism | P32249 | EBI2 beta-arrestin recruitment, luminescence, 7a,25-OHC stimulated | inhibition, % at 5 µM | 360,000 tested, 0.81% active | AID 651636; in the data active = inhibition above about 38%;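 also: enzyme fragment complementation signal reports receptor beta-arrestin coupling in cells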
Target sequence (P32249 whole entry, looked up, the tested form may be a part): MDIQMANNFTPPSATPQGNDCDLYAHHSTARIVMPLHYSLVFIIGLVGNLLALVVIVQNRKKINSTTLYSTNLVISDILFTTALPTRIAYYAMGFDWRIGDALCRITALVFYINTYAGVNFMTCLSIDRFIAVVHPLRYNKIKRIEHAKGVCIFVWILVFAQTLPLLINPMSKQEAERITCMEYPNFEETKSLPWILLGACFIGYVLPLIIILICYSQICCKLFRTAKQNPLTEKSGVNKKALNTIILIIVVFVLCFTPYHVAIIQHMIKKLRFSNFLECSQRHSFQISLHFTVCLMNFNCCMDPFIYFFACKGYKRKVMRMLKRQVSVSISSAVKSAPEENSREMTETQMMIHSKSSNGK
CXCR6 block: inhibitors of human CXCR6 receptor; O00574; CHO-K1 PathHunter CXCR6 beta-arrestin, luminescence; inhibition, % at 20 µM; 360,000 tested, 0.36% active; AID 602244; in the data active = inhibition above about 34%, passing the limit was not always enough;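 also: antagonist mode with CXCL16 agonist at 10 nM final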
HTR2A ag: activates the mouse 5-HT2A serotonin receptor; P35363; CHO-K1 mHTR2A beta-arrestin complementation, luminescence; percent of 30 µM serotonin response; activation, % at 7.6 µM; 360,000 tested, 0.66% active; AID 624169;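 active = activation above a run cutoff, the mean activation of all tested compounds plus 3 SD, cut at about 14% in these data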
APJ antag: APJ receptor antagonism; P35414; CHO-K1 APJ beta-arrestin complementation, luminescence; inhibition, % at 20 µM; 330,000 tested, 0.32% active; AID 2521;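 active = inhibition above about 40% at 20 µM, limit read from the data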;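 also: cells challenged with 10 nM apelin-13 agonist together with compound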
APJ agonist: APJ receptor agonism; activation, % at 20 µM; P35414; CHO-K1 APJ PathHunter beta-arrestin, luminescence; 0% DMSO wells, 100% apelin; 330,000 tested, 0.11% active;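 active = activation more than six SD over the plate average, tested at 20 µM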
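Assay system: CHO-K1 cells stably expressing ProLink-tagged human APJ and arrestin–beta-gal acceptor. Compound dosing: 20 µM single point, 1% DMSO. Times: 16-18 h seeding, 90 min dark compound exposure, 60 min detection. Detection: beta-gal luminescence. Evaluation: APJ–arrestin association signal. Controls: negative DMSO alone, positive Apelin-13 at 10 nM.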
APJ antag conf: APJ receptor antagonism confirmation. shares compounds with APJ antag. APJ beta-arrestin recruitment, luminescence, antagonist mode. inhibition, % at 20 µM. 950 tested, 66% active; in the data active = inhibition above about 50%
CXCR6 confirm: confirmation of human CXCR6 receptor antagonists. AID 602409. inhibition, % at 20 µM. CHO-K1 CXCR6 PathHunter beta-arrestin, luminescence. 700 tested, 65% active. shares compounds with CXCR6 block;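 active = mean inhibition over four retests above 40%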;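 also: receptor stimulated with 10 nM CXCL16 agonist; beta-galactosidase fragment complementation upon beta-arrestin recruitment to receptor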
EBI2 conf: EBI2 (human) antagonism, single concentration confirmation | 2,400 tested, 29% active | EBI2 beta-arrestin luminescence, 7a,25-OHC antagonism | inhibition, % at 5 µM | shares compounds with EBI2 antag | AID 651997;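 active = inhibition of at least 50%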
EBI2 ag: counter-screen for EBI2 antagonists: EBI2 agonist activity; activation, % at 5 µM; EBI2-expressing cells, agonist mode, luminescence, 60 min; 0% vehicle, 100% 7α,25-dihydroxycholesterol control; 2,400 tested, under 10 active; shares compounds with EBI2 antag;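 active = activation of at least 50%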
bGal counter: counter-screen for EBI2 antagonists: E. coli beta-galactosidase inhibition; shares compounds with EBI2 antag; purified beta-galactosidase, luminescent Galacton Star, 15 min; inhibition, % at 5 µM; 2,400 tested, 1% active; AID 652176;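 active = replicate-average signal at least 3 plate SD below neutral wells, shown as high inhibition, flagging enzyme-inhibiting false positives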;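 also: higher means stronger loss of beta-gal luminescence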
Of the large screens only hits and unclear results are named; the others gave an inactive call (follow-up assays come after a bar, where shown).

CC1=C(C)CC2C(C1)C(=O)c1ccc(Br)cc1S2(=O)=O (centres undefined)	CCR6 antagonist 84.3, CXCR6 block 71.5 | CXCR6 confirm 41.4
COc1cccc2cc(C(=O)Nc3ccc(F)cc3)c(=Nc3ccc(C(=O)O)cc3)oc12	CCR6 antagonist 80.5, CXCR6 block 48.9 | CXCR6 confirm inactive
Cc1ccc2c(c1Br)/C(=N/N1C(=O)c3ccccc3C1=O)C(=O)N2	none
C/C(=N/NC(=O)c1ccc(C(C)(C)C)cc1)c1ccccn1	CCR6 antagonist 93.8, EBI2 antag 74.3, CXCR6 block 77.4, APJ antag 69.1 | APJ antag conf 88.2 | CXCR6 confirm 82.2 | EBI2 conf 87.0 | EBI2 ag inactive | bGal counter inactive
COCC(=O)Oc1cc(-c2ccc(C)cc2C)c(OC(=O)COC)c(-c2ccc(C)cc2C)c1	none (no result: CCR6 antagonist, APJ antag, APJ agonist)
Cc1ccc(C(=O)C2CCN(C(=S)NCC3CCCO3)CC2)cc1 (centres undefined)	none
O=C1C(Cc2ccccc2)Nc2ncnc(N3CCN(c4ccccc4)CC3)c2N1Cc1ccc(Cl)cc1 (centres undefined)	CCR6 antagonist 77.6, EBI2 antag 64.6, CXCR6 block 67.9, APJ antag 65.4 | APJ antag conf 103.9 | CXCR6 confirm 69.8 | EBI2 conf 70.6 | EBI2 ag inactive | bGal counter 39.4
CC1(C)CC(=O)C2=C(C1)OC1=C(C(=O)CC(C)(C)C1)C2c1ccc(O)cc1O	CCR6 antagonist 92.6, CXCR6 block 65.5, APJ antag 51.9 | APJ antag conf 104.9 | CXCR6 confirm 87.7
COCCNC(=O)C1(C)CCCN(Cc2cn(C)c3ccccc23)C1 (centres undefined)	none (no result: CCR6 antagonist, APJ antag, APJ agonist)
Cc1ccc(S(=O)(=O)N2C[C@H]3C(=O)C[C@@H](c4ccc(Cl)cc4)N(S(=O)(=O)c4ccccc4C)[C@H]3C[C@H]2c2ccccc2)cc1	none (no result: CCR6 antagonist, APJ antag, APJ agonist)
Oc1c(Br)cc(Br)cc1C=NCc1ccccc1	CXCR6 block 40.6 | CXCR6 confirm 51.1
O=C(c1nnsc1S(=O)(=O)c1ccc(Cl)cc1)N1CCOCC1	none
O=[N+]([O-])c1cc(Cl)ccc1N1CCCC1	none
Cc1ccc(C(c2sc3nc(C)nn3c2O)N2CCN(CCO)CC2)cc1 (centres undefined)	none
O=C(NCC1CCCCC1)c1csc([C@@H]2C[C@H](O)[C@@H](CO)O2)n1	none (no result: CCR6 antagonist, APJ antag, APJ agonist)
CCc1ccc(C(=O)NNc2ccc(C)c(Cl)c2)cc1	EBI2 antag 46.2, APJ antag 52.7 | APJ antag conf 80.5 | EBI2 conf inactive | EBI2 ag inactive | bGal counter inactive
CCN(c1ccccc1C(=O)O)S(=O)(=O)c1ccc2[nH]c(=O)[nH]c2c1	CXCR6 block 38.9 | CXCR6 confirm inactive
Cc1ccc(OCCN2C(=O)c3ccccc3C2=O)c([N+](=O)[O-])c1	EBI2 antag 61.6, CXCR6 block 52.8, APJ antag 47.9 | APJ antag conf 66.2 | CXCR6 confirm 58.3 | EBI2 conf 51.7 | EBI2 ag inactive | bGal counter inactive
CC1=CC(C)(C)N2C(=O)C(=Nc3ccc(O)cc3)c3cccc1c32	CXCR6 block 48.4 | CXCR6 confirm 48.0
C/C(=N\NC(=O)c1cccc(Br)c1)c1ccccn1	CCR6 antagonist 65.3, EBI2 antag 67.1, APJ antag 66.6 | APJ antag conf 59.3 | EBI2 conf 81.8 | EBI2 ag inactive | bGal counter inactive
CCn1c(CC(=O)Nc2ccccc2F)nnc1SCC(=O)NC1=NCCS1	none (no result: CCR6 antagonist, APJ antag, APJ agonist)
COc1ccc(CN2C(=O)C(Cc3ccccc3)Nc3ncnc(N4CCN(c5ccccc5)CC4)c32)cc1 (centres undefined)	CCR6 antagonist 80.1, EBI2 antag 44.1, CXCR6 block 70.4, APJ antag 52.9 | APJ antag conf 110.0 | CXCR6 confirm 68.2 | EBI2 conf inactive | EBI2 ag inactive | bGal counter 32.5
Cn1cc(Cc2ccc(C(=O)NCc3ccccc3)cn2)c2ccccc21	none (no result: CCR6 antagonist, APJ antag, APJ agonist)
O=[N+]([O-])c1cc2oc3c(c2c(C=NCc2ccccc2)c1O)CCCC3	CXCR6 block 43.8 | CXCR6 confirm 59.4
COc1cc(OC)cc(C(=O)NNC(=O)CCNS(=O)(=O)c2ccc(Br)cc2)c1	none
COc1ccc(C(=O)N/N=C/c2cccc3cccnc23)cc1	CXCR6 block 52.0 | CXCR6 confirm 60.5
CCCC(C)Sc1nc2c([nH]1)c(=S)n(C)c(=O)n2C (centres undefined)	CXCR6 block 42.0 (no result: APJ antag, APJ agonist) | CXCR6 confirm inactive
COCOCCn1cc(CN2CCS(=O)(=O)N(Cc3ccc(-c4ccc(Cl)c(Cl)c4)cc3)C(C)C2=O)nn1 (centres undefined)	none (no result: CCR6 antagonist, APJ antag, APJ agonist)
N#Cc1ccc(NC(=S)N2CCC3CC2c2cc(-c4ccc5c(c4)OCO5)ccc23)cc1 (centres undefined)	none (no result: CCR6 antagonist, APJ antag, APJ agonist)
O=C(CSc1nnc(SCc2ccccc2)s1)N/N=C/C=C\c1ccco1	none
COc1ccc(-n2c(N)c(C(=O)NCc3ccco3)c3nc4ccccc4nc32)cc1	none
Cc1ccc(OCC(=O)NNC(=O)C2CCN(c3ncnc4sc(C)c(C)c34)CC2)cc1	none
CCCC(=O)OCCNc1cc(Sc2nccn2C)c2nonc2c1[N+](=O)[O-]	CCR6 antagonist 98.6, EBI2 antag 49.3, CXCR6 block 99.9 (no result: APJ antag, APJ agonist) | CXCR6 confirm 105.2
Cc1ccc(NC(=O)C2=C(c3ccccc3)S(=O)(=O)CCS2(=O)=O)cc1	CXCR6 block 48.5 (no result: CCR6 antagonist) | CXCR6 confirm 52.8
CC1=C(C(=O)N2CCCCCC2)CC(CC(=O)NC2CCCC2)C(=O)N1Cc1ccccc1 (centres undefined)	none (no result: CCR6 antagonist, APJ antag, APJ agonist)
CCCOc1ccc(CN(CCC#N)C(=S)NC(=O)c2ccccc2)cc1	CXCR6 block 43.6 (no result: CCR6 antagonist) | CXCR6 confirm 59.4
CC(C)C[C@@H]1Cc2[nH]c(=S)[nH]c(=O)c2[C@H](CCc2ccccc2)O1	none (no result: CCR6 antagonist, APJ antag, APJ agonist)
